According to ChEMBL document CHEMBL3124772, “Design, synthesis, and evaluation of conformationally restricted acetanilides as potent and selective β3 adrenergic receptor agonists for the treatment of overactive bladder” (J Med Chem, 2014):

How the values were obtained:
[1] = target: Beta-3 adrenergic receptor (Macaca mulatta) (UniProt Q28524); assay: Agonist activity at rhesus monkey beta-3 adrenergic receptor expressed in CHO cells assessed as increase in intracellular cAMP accumulation at 10^-10 to 10^-5 M after 30 mins by time-resolved fluorescence assay relative to R-(-)isoproterenol; format: functional, cell-based
Outline: (§1)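 CHO cells stably transfected with cloned β3-AR, harvested after 3 days subculture with enzyme-free dissociation, 6000 cells in HBSS with 5 mM HEPES, 0.1% BSA and 0.6 mM IBMX. Ligand at 10⁻¹⁰ to 10⁻⁵ M final, 30 min room temperature with labeled cAMP antibody; LANCE TR-FRET read after 1 h detection, cAMP from standard curve.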

[2] = target: Beta-3 adrenergic receptor (Macaca mulatta, UniProt Q28524); assay: Agonist activity at rhesus monkey beta-3 adrenergic receptor expressed in CHO cells assessed as increase in intracellular cAMP accumulation after 30 mins by time-resolved fluorescence assay; format: functional, cell-based; outline: as §1
[3] = target: Beta-3 adrenergic receptor (Canis lupus familiaris) (UniProt O02662); assay: Agonist activity at dog beta-3 adrenergic receptor expressed in CHO cells assessed as increase in intracellular cAMP accumulation at 10^-10 to 10^-5 M after 30 mins by time-resolved fluorescence assay relative to R-(-)isoproterenol; format: functional, cell-based; outline: as §1
[4] = target: Beta-3 adrenergic receptor (Canis lupus familiaris, UniProt O02662); assay: Agonist activity at dog beta-3 adrenergic receptor expressed in CHO cells assessed as increase in intracellular cAMP accumulation after 30 mins by time-resolved fluorescence assay; format: functional, cell-based; outline: as §1
[5] = target: Beta-3 adrenergic receptor (Rattus norvegicus) (UniProt P26255); assay: Agonist activity at rat beta-3 adrenergic receptor expressed in CHO cells assessed as increase in intracellular cAMP accumulation at 10^-10 to 10^-5 M after 30 mins by time-resolved fluorescence assay relative to R-(-)isoproterenol; format: functional, cell-based; outline: as §1
Sequence of Beta-3 adrenergic receptor (Rattus norvegicus) (P26255 whole entry): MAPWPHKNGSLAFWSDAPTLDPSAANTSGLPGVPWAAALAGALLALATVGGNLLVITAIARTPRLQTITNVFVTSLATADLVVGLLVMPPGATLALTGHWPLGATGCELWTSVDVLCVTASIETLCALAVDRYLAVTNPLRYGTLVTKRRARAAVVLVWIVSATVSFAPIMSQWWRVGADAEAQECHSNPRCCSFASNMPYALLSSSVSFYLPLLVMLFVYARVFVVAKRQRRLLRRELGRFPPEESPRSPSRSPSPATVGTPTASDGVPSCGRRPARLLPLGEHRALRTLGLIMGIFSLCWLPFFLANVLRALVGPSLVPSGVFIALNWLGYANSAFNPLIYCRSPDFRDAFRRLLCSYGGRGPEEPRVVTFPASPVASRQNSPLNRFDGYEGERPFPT

[6] = target: Beta-3 adrenergic receptor (Rattus norvegicus, UniProt P26255); assay: Agonist activity at rat beta-3 adrenergic receptor expressed in CHO cells assessed as increase in intracellular cAMP accumulation after 30 mins by time-resolved fluorescence assay; format: functional, cell-based; outline: as §1
Sequence of Beta-3 adrenergic receptor (Rattus norvegicus, UniProt P26255) (P26255 whole entry): as above

[7] = target: Sodium-dependent serotonin transporter (Homo sapiens, UniProt P31645); assay: Inhibition of human SERT expressed in HEK293 cells incubated for 30 mins prior to fluorescent substrate addition measured after 30 mins by fluorescent dye uptake assay; format: cell-based
Outline: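 HEK293 stably expressing human SERT, 20000 cells/well plated overnight at 37 °C, then in HBSS with 20 mM HEPES and 0.1% BSA. Compound added from 100× DMSO stock, 30 min at 37 °C, then fluorescent transporter substrate for 30 more min. Fluorescence read at 440/520 nm, normalized to DMSO (0%) and 10 μM fluoxetine (100%), four-parameter fit for IC50.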

[8] = target: Sodium channel protein type 5 subunit alpha (Homo sapiens, UniProt Q14524); assay: Inhibition of human NaV1.5
Sequence of Sodium channel protein type 5 subunit alpha (Q14524 whole entry): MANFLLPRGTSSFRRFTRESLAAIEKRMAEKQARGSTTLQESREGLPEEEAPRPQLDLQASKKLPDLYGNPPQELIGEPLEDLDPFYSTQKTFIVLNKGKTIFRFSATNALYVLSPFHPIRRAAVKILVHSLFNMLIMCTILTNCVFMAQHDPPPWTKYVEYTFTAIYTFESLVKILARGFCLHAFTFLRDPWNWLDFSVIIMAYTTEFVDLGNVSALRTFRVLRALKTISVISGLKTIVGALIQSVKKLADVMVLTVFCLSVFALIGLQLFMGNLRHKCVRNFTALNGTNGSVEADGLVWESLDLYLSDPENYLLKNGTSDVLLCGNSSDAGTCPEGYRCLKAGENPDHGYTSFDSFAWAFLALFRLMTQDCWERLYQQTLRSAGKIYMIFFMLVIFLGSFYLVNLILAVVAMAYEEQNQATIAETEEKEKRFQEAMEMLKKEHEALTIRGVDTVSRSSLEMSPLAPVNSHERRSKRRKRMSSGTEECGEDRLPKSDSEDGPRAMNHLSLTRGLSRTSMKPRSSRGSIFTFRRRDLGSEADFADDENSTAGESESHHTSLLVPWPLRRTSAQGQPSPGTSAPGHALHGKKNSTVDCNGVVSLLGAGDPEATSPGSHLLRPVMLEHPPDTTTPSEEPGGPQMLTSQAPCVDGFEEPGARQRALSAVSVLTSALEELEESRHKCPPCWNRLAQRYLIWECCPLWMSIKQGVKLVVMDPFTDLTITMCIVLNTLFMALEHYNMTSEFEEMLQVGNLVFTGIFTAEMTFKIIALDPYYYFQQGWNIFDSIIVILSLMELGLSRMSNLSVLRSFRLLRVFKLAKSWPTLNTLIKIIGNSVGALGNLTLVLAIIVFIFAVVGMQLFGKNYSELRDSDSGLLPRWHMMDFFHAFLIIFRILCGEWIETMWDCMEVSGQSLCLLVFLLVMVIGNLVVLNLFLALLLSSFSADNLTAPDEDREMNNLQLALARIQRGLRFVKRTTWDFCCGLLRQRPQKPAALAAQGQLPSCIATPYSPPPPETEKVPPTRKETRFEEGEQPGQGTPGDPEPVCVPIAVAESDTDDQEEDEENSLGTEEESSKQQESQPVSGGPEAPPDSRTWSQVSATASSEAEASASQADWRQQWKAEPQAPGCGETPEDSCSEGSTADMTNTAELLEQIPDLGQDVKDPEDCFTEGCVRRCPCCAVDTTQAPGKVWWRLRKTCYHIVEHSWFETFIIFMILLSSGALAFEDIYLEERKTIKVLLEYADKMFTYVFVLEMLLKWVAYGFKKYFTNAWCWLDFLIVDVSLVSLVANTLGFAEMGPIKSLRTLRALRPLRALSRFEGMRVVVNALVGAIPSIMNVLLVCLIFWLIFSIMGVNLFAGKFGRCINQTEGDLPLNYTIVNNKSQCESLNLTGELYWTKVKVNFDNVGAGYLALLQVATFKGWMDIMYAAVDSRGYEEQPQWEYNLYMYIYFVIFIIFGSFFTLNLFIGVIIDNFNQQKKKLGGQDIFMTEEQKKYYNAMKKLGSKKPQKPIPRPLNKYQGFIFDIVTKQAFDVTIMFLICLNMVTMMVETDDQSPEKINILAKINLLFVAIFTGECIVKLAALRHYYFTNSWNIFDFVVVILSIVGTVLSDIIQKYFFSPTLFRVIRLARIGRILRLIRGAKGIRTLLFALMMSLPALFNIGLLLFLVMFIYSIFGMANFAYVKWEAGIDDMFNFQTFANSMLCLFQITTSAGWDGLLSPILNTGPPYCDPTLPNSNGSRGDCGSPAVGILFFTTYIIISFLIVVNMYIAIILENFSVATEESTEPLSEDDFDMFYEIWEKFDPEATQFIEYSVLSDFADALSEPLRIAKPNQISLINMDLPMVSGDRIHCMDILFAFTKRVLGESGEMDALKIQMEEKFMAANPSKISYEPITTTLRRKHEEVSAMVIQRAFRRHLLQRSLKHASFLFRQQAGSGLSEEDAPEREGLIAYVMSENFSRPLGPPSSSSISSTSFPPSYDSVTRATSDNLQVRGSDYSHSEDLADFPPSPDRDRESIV

[9] = target: Voltage-dependent L-type calcium channel subunit alpha-1C (Homo sapiens, UniProt Q13936); assay: Displacement of [3H]-diltiazem from human CaV1.2
[10] = target: Cytochrome P450 3A4 (Homo sapiens, UniProt P08684); assay: Inhibition of CYP3A4 in human liver microsomes assessed as testosterone 6beta-hydroxylation; format: ADME
[11] = target: Cytochrome P450 2D6 (Homo sapiens, UniProt P10635); assay: Inhibition of CYP2D6 in human liver microsomes assessed as dextromethorphan O-demethylation; format: ADME
[12] = target: Cytochrome P450 2C9 (Homo sapiens, UniProt P11712); assay: Inhibition of CYP2C9 in human liver microsomes assessed as diclofenac alpha'-hydroxylation; format: ADME
Sequence of Cytochrome P450 2C9 (P11712 whole entry): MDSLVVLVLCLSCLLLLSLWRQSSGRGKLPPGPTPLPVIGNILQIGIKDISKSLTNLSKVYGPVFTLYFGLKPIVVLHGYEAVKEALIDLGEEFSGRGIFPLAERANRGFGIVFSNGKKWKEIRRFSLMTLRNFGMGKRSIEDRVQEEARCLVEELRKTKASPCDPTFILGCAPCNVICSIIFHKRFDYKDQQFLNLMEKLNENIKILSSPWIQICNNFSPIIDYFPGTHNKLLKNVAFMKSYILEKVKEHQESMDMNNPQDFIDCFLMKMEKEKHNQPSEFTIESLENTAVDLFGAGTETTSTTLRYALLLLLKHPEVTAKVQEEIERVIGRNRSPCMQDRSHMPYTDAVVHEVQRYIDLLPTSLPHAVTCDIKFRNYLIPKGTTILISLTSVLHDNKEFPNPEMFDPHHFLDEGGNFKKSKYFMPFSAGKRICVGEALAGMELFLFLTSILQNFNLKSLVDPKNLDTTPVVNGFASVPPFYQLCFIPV

[13] = Apparent permeability in MDCK2 cells; format: ADME, cell-based, Canis lupus familiaris, MDCK-II; details: dog, MDCK
[14] = Intrinsic clearance in rat liver microsomes; format: ADME; details: read-out: CLH
[15] = target: Voltage-gated inwardly rectifying potassium channel KCNH2 (Homo sapiens, UniProt Q12809); assay: Inhibition of human ERG
Sequence of Voltage-gated inwardly rectifying potassium channel KCNH2 (Q12809 whole entry): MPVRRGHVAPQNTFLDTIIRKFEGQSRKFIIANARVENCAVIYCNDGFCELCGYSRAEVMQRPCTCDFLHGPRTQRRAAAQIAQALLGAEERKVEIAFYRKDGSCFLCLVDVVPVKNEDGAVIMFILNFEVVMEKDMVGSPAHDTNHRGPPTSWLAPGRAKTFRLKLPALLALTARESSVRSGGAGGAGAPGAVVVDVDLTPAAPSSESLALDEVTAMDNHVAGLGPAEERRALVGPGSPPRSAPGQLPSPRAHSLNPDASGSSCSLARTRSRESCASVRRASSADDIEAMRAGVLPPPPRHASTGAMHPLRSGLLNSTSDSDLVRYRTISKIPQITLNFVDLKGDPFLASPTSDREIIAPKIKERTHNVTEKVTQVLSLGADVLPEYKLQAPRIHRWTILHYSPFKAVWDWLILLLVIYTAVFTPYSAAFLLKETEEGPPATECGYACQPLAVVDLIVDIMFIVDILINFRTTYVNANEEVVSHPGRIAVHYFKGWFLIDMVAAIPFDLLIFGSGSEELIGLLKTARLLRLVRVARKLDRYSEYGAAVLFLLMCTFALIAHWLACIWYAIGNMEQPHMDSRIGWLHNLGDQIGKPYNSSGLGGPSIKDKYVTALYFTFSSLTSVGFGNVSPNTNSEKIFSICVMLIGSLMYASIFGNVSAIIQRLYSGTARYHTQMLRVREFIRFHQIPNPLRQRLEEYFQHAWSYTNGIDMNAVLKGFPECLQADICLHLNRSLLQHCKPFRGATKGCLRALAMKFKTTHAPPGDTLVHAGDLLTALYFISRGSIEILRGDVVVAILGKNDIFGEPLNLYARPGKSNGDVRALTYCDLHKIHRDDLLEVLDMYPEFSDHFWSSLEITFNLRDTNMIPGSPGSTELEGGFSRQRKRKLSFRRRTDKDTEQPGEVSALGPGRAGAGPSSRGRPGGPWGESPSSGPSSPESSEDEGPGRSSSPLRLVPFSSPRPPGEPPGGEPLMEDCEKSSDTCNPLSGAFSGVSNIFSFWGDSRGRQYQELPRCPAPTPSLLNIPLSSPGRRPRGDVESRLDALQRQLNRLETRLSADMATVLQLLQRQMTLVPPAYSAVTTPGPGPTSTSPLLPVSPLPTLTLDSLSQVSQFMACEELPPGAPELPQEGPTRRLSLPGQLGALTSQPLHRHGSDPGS

[16] = (§2) Fraction unbound in Sprague-Dawley rat plasma at 1 mg/kg, iv and 2 mg/kg, po; format: ADME, organism-based; details: Sprague-Dawley, plasma
[17] = Oral bioavailability in Sprague-Dawley rat at 2 mg/kg; format: ADME, organism-based; details: in vivo
[18] = Half life in Sprague-Dawley rat at 1 mg/kg, iv and 2 mg/kg, po; format: ADME, organism-based; details: in vivo
[19] = Plasma clearance in Sprague-Dawley rat at 1 mg/kg, iv and 2 mg/kg, po; format: ADME, organism-based
[20] = target: Beta-2 adrenergic receptor (Homo sapiens, UniProt P07550); assay: Displacement of [125I]-cyanopindolol from recombinant human beta-2 adrenergic receptor expressed in CHO cell membranes after 1 hr by scintillation counting analysis
Sequence of Beta-2 adrenergic receptor (P07550 whole entry): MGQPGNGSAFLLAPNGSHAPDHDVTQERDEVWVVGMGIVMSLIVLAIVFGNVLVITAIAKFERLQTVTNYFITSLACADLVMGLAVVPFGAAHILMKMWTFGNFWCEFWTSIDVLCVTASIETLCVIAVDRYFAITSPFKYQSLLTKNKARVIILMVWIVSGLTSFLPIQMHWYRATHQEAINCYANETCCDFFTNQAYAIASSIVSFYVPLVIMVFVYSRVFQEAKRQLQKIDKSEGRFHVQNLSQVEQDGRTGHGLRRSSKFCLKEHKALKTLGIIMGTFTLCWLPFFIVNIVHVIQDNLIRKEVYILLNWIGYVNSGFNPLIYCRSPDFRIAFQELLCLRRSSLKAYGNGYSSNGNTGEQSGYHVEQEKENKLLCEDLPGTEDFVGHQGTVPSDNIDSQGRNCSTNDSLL

[21] = target: Beta-1 adrenergic receptor (Homo sapiens, UniProt P08588); assay: Displacement of [125I]-cyanopindolol from recombinant human beta-1 adrenergic receptor expressed in CHO cell membranes after 1 hr by scintillation counting analysis
Sequence of Beta-1 adrenergic receptor (P08588 whole entry): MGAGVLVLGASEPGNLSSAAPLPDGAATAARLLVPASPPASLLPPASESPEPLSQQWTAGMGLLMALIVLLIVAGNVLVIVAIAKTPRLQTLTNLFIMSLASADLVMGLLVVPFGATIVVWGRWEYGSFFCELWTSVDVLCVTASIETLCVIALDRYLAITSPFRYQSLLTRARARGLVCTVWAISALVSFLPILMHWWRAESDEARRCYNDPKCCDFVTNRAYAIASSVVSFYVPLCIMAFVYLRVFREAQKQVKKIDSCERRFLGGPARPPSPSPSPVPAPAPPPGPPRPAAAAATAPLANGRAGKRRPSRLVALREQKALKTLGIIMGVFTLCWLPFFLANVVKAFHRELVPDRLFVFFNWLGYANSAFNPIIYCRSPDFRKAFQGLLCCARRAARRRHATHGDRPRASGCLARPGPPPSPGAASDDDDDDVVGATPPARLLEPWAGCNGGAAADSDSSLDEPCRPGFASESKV

[22] = target: T1, Beta-3 adrenergic receptor (Homo sapiens, UniProt P13945); assay: Agonist activity at human beta-3 adrenergic receptor expressed in CHO cells assessed as increase in intracellular cAMP accumulation at 10^-10 to 10^-5 M after 30 mins by time-resolved fluorescence assay relative to R-(-)isoproterenol; format: functional, cell-based; outline: as §1
[23] = target: T1, Beta-3 adrenergic receptor; assay: Agonist activity at human beta-3 adrenergic receptor expressed in CHO cells assessed as increase in intracellular cAMP accumulation after 30 mins by time-resolved fluorescence assay; format: functional, cell-based; outline: as §1
[24] = test system: Plasma; assay: as §2; format: ADME, organism-based; details: in vivo, BLD = below limit of detection
[25] = species: Homo sapiens; assay: Selectivity ratio of IC50 for human SERT to EC50 for human beta-3 adrenergic receptor
[26] = test system: Plasma; assay: Unbound plasma concentration in acetic acid-induced Sprague-Dawley rat bladder hyperactivity model at 10 mg/kg, iv administered as 1 to 2 hrs infusion; format: ADME, organism-based; parameters: dose 10 mg/kg, route intravenous; details: in vivo
[27] = test system: Plasma; assay: Unbound plasma concentration in acetic acid-induced Sprague-Dawley rat bladder hyperactivity model at 3 mg/kg, iv administered as 1 to 2 hrs infusion; format: ADME, organism-based; parameters: dose 3 mg/kg, route intravenous; details: in vivo
[28] = test system: Plasma; assay: Unbound plasma concentration in acetic acid-induced Sprague-Dawley rat bladder hyperactivity model at 1 mg/kg, iv administered as 1 to 2 hrs infusion; format: ADME, organism-based; parameters: dose 1 mg/kg, route intravenous; details: in vivo
[29] = test system: Rattus norvegicus; assay: Reduction of micturition pressure at 1.2 uM unbound plasma level in acetic acid-induced Sprague-Dawley rat bladder hyperactivity model at 10 mg/kg, iv administered as 1 to 2 hrs infusion relative to vehicle-treated control; format: functional; parameters: scale not given: the % may be the effect or the level left
[30] = test system: Rattus norvegicus; assay: Reduction of micturition pressure in iv dosed acetic acid-induced Sprague-Dawley rat bladder hyperactivity model administered as 1 to 2 hrs infusion; format: functional, organism-based
[31] = Lipophilicity, log D of the compound at pH 7.3; format: physicochemical; details: buffer
[32] = Intrinsic clearance in monkey liver microsomes; format: ADME, Macaca mulatta, Microsome; details: rhesus monkey, read-out: CLH
[33] = Intrinsic clearance in dog liver microsomes; format: ADME, Canis lupus familiaris; details: read-out: CLH
[34] = Intrinsic clearance in human liver microsomes; format: ADME; details: read-out: CLH
[35] = Fraction unbound in rhesus monkey plasma at 1 mg/kg, iv and 2 mg/kg, po; format: ADME, organism-based, Macaca mulatta
[36] = Fraction unbound in Beagle dog plasma at 1 mg/kg, iv and 2 mg/kg, po; format: ADME, organism-based, Canis lupus familiaris
[37] = Oral bioavailability in Beagle dog at 2 mg/kg; format: ADME, organism-based, Canis lupus familiaris; details: in vivo
[38] = Oral bioavailability in rhesus monkey at 2 mg/kg; format: ADME, organism-based, Macaca mulatta; details: in vivo
[39] = Half life in Beagle dog at 1 mg/kg, iv and 2 mg/kg, po; format: ADME, organism-based, Canis lupus familiaris; details: in vivo
[40] = Half life in rhesus monkey at 1 mg/kg, iv and 2 mg/kg, po; format: ADME, organism-based, Macaca mulatta; details: in vivo
[41] = Plasma clearance in Beagle dog at 1 mg/kg, iv and 2 mg/kg, po; format: ADME, organism-based, Canis lupus familiaris
[42] = Plasma clearance in rhesus monkey at 1 mg/kg, iv and 2 mg/kg, po; format: ADME, organism-based, Macaca mulatta
[43] = test system: Rattus norvegicus; assay: Reduction of micturition pressure at 27 uM unbound plasma level in acetic acid-induced Sprague-Dawley rat bladder hyperactivity model at 10 mg/kg, iv administered as 1 to 2 hrs infusion relative to vehicle-treated control; format: functional; parameters: scale not given: the % may be the effect or the level left

Nc1nc2c(s1)CC[C@H]2C(=O)Nc1ccc(C[C@@H]2CC[C@H]([C@H](O)c3ccccc3)N2)cc1
Activity [1]: 78%
EC50 [2]: 0.06 nM
Activity [3]: 102%
EC50 [4]: 0.19 nM
Activity [5]: 100%
EC50 [6]: 1.3 nM
IC50 [7]: 1220 nM
IC50 [8]: 5.6 µM
IC50 [9]: > 30 µM
IC50 [10]: 86 µM
IC50 [11]: 18.3 µM
IC50 [12]: > 100 µM
Papp [13]: 5 ×10⁻⁶ cm/s
CLint scaled [14]: 59 mL/min/kg
IC50 [15]: 12.7 µM
fraction unbound [16]: 0.18
bioavailability [17]: 6%
half-life [18]: 240 min
clearance [19]: 50 mL/min/kg
IC50 [20]: > 20 µM
IC50 [21]: > 20 µM
Activity [22]: 91%
EC50 [23]: 0.15 nM

Nc1nc2c(s1)CC[C@H]2C(=O)Nc1ccc(C[C@@H]2CC[C@H]([C@H](O)c3cccnc3)N2)cc1
Papp [13]: < 1 ×10⁻⁶ cm/s
CLint scaled [14]: 57 mL/min/kg
Fu [24]: BLD
bioavailability [17]: 0%
half-life [18]: 240 min
clearance [19]: 32 mL/min/kg
IC50 [20]: > 20 µM
IC50 [21]: > 20 µM
Activity [22]: 101%
EC50 [23]: 0.37 nM

Cc1nc2c(s1)CC[C@H]2C(=O)Nc1ccc(C[C@@H]2CC[C@H]([C@H](O)c3cccnc3)N2)cc1
Ratio IC50/EC50 [25]: 77
IC50 [7]: 89 nM
IC50 [8]: > 30 µM
IC50 [9]: > 30 µM
IC50 [10]: 41.8 µM
IC50 [11]: > 100 µM
IC50 [12]: 67.2 µM
Papp [13]: 17 ×10⁻⁶ cm/s
CLint scaled [14]: 62 mL/min/kg
IC50 [15]: 12 µM
fraction unbound [16]: 0.11
bioavailability [17]: 46%
half-life [18]: 60 min
clearance [19]: 25 mL/min/kg
IC50 [20]: > 20 µM
IC50 [21]: > 20 µM
Activity [22]: 89%
EC50 [23]: 1.15 nM

O=C(Nc1ccc(C[C@@H]2CC[C@H]([C@H](O)c3cccnc3)N2)cc1)[C@@H]1CCc2scnc21
Cp(f) [26]: 1.17 µM
Cp(f) [27]: 0.26 µM
Cp(f) [28]: 0.09 µM
Activity [29]: 59%
Activity [30]: Dose-dependent effect
Activity [1]: 98%
EC50 [2]: 2 nM
Activity [3]: 82%
EC50 [4]: 5 nM
Activity [5]: 89%
EC50 [6]: 27.6 nM
logD [31]: 0.9
CLint scaled [32]: 205 mL/min/kg
CLint scaled [33]: < 10 mL/min/kg
CLint scaled [34]: < 10 mL/min/kg
IC50 [7]: 422 nM
IC50 [8]: > 30 µM
IC50 [9]: > 30 µM
IC50 [10]: > 100 µM
IC50 [11]: 78.8 µM
IC50 [12]: > 100 µM
Papp [13]: 13 ×10⁻⁶ cm/s
CLint scaled [14]: < 15 mL/min/kg
fraction unbound [35]: 1
fraction unbound [36]: 0.7
fraction unbound [16]: 0.19
bioavailability [37]: 67%
bioavailability [38]: 8%
bioavailability [17]: 41%
half-life [39]: 360 min
half-life [40]: 120 min
half-life [18]: 120 min
clearance [41]: 27 mL/min/kg
clearance [42]: 36 mL/min/kg
clearance [19]: 33 mL/min/kg
IC50 [20]: > 20 µM
IC50 [21]: > 20 µM
Activity [22]: 103%
EC50 [23]: 1.36 nM

O=C(Nc1ccc(C[C@@H]2CC[C@H]([C@H](O)c3cccnc3)N2)cc1)[C@@H]1CCc2ccnn21
Cp(f) [26]: 26.8 µM
Cp(f) [27]: 7.6 µM
Cp(f) [28]: 2 µM
Activity [30]: Dose-dependent effect
Activity [43]: 69%
Activity [1]: 93%
EC50 [2]: 4.7 nM
Activity [3]: 86%
EC50 [4]: 22 nM
Activity [5]: 98%
EC50 [6]: 434 nM
logD [31]: 0.9
CLint scaled [32]: 261 mL/min/kg
CLint scaled [33]: 31 mL/min/kg
Ratio IC50/EC50 [25]: 243
CLint scaled [34]: 19 mL/min/kg
IC50 [7]: 898 nM
IC50 [8]: > 30 µM
IC50 [9]: > 30 µM
IC50 [10]: > 100 µM
IC50 [11]: > 100 µM
IC50 [12]: > 100 µM
Papp [13]: 6 ×10⁻⁶ cm/s
CLint scaled [14]: 55 mL/min/kg
IC50 [15]: > 30 µM
fraction unbound [35]: 1
fraction unbound [36]: 0.7
fraction unbound [16]: 0.36
bioavailability [37]: 100%
bioavailability [38]: 11%
bioavailability [17]: 35%
half-life [39]: 480 min
half-life [40]: 240 min
half-life [18]: 180 min
clearance [41]: 34 mL/min/kg
clearance [42]: 36 mL/min/kg
clearance [19]: 24 mL/min/kg
IC50 [20]: > 20 µM
IC50 [21]: > 20 µM
Activity [22]: 84%
EC50 [23]: 3.7 nM
